Experimental data taken from ChEMBL document CHEMBL3608251, “Probing the 'bipolar' nature of the carbonic anhydrase active site: aromatic sulfonamides containing 1,3-oxazol-5-yl moiety as picomolar inhibitors of cytosolic CA I and CA II isoforms” (Eur J Med Chem, 2015).

Assays:
Carbonic anhydrase 2 = Carbonic anhydrase 2 (Homo sapiens, UniProt P00918); experiment: Inhibition of human recombinant carbonic anhydrase 2 preincubated for 15 mins by stopped flow CO2 hydration method
Homo sapiens [1] = species: Homo sapiens; experiment: Selectivity ratio of Ki for human recombinant carbonic anhydrase 1 to Ki for human recombinant carbonic anhydrase 2
Carbonic anhydrase 1 = Carbonic anhydrase 1 (Homo sapiens, UniProt P00915); experiment: Inhibition of human recombinant carbonic anhydrase 1 preincubated for 15 mins by stopped flow CO2 hydration method
Summary of the method: (§1)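 Stopped-flow assay of CO2 hydration by in-house recombinant CA isoforms. Phenol red 0.2 mM read at 557 nm, in 20 mM Tris pH 8.3 with 20 mM Na2SO4 for constant ionic strength. CO2 1.7–17 mM; initial rates over 10–100 s, uncatalyzed rate subtracted. Inhibitor diluted in buffer down to 0.005 nM and preincubated with enzyme 15 min at room temperature. Ki by non-linear least squares with Cheng-Prusoff, mean of ≥3 determinations.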

Carbonic anhydrase 9 = Carbonic anhydrase 9 (Homo sapiens, UniProt Q16790); experiment: Inhibition of human recombinant carbonic anhydrase 9 preincubated for 15 mins by stopped flow CO2 hydration method; summary of the method: as §1
Carbonic anhydrase 12 = Carbonic anhydrase 12 (Homo sapiens, UniProt O43570); experiment: Inhibition of human recombinant carbonic anhydrase 12 preincubated for 15 mins by stopped flow CO2 hydration method; summary of the method: as §1
Homo sapiens [2] = species: Homo sapiens; experiment: Selectivity ratio of Ki for human recombinant carbonic anhydrase 9 to Ki for human recombinant carbonic anhydrase 2
Homo sapiens [3] = species: Homo sapiens; experiment: Selectivity ratio of Ki for human recombinant carbonic anhydrase 12 to Ki for human recombinant carbonic anhydrase 2
Homo sapiens [4] = species: Homo sapiens; experiment: Selectivity ratio of Ki for human recombinant carbonic anhydrase 2 to Ki for human recombinant carbonic anhydrase 1
Homo sapiens [5] = species: Homo sapiens; experiment: Selectivity ratio of Ki for human recombinant carbonic anhydrase 2 to Ki for human recombinant carbonic anhydrase 12

Carbonic anhydrase 1, sequence (P00915 whole entry, canonical isoform): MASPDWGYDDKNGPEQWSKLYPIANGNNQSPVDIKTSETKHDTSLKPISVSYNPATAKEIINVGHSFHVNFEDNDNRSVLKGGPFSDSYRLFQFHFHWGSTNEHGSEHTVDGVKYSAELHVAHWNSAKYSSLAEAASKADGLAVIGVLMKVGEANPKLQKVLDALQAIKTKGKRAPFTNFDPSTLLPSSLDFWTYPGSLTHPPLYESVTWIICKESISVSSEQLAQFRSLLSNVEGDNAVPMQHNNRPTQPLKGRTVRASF
Carbonic anhydrase 12, sequence (O43570 whole entry): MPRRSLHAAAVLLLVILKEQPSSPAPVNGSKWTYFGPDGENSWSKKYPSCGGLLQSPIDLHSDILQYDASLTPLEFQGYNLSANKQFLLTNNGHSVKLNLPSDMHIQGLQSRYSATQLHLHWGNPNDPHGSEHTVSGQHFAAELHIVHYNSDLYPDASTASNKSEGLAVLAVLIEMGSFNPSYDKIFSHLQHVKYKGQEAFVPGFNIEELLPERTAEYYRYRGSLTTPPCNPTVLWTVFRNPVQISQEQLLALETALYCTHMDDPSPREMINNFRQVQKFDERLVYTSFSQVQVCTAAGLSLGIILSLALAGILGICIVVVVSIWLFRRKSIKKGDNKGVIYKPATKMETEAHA

Ki (Carbonic anhydrase 2) [nM] | Ratio Ki (Homo sapiens [1]) | Ki (Carbonic anhydrase 1) [nM] | Ki (Carbonic anhydrase 9) [nM] | Ki (Carbonic anhydrase 12) [nM] | Ratio Ki (Homo sapiens [2]) | Ratio Ki (Homo sapiens [3]) | Ratio Ki (Homo sapiens [4]) | Ratio Ki (Homo sapiens [5]) | SMILES
0.03 |  | 0.09 |  | 9.2 |  |  | 1000 |  | NS(=O)(=O)c1cc(-c2cnc(C(=O)N3CCOCC3)o2)cs1
 |  | 22.5 | 36.4 | 30.3 |  |  |  |  | NS(=O)(=O)c1ccc(-c2cnc(C(=O)N3CCOCC3)o2)s1
0.008 |  | 0.01 | 1.6 | 6.9 |  |  |  |  | NS(=O)(=O)c1ccc(-c2cnc(C(=O)N3CCOCC3)o2)cc1
0.05 |  | > 10000 | 4.5 | > 10000 |  |  | > 100000 | > 100000 | COc1ccc(-c2cnc(C(=O)N3CCOCC3)o2)cc1S(N)(=O)=O
4.8 |  | 130 | 122 | 9.2 |  |  | 1000 |  | NS(=O)(=O)c1ccc(-c2cnc(C3CC3)o2)s1
6.3 |  | 141 | 10.5 | 9.4 |  |  | 1000 |  | Cc1ncc(-c2ccc(S(N)(=O)=O)s2)o1
0.01 |  | > 10000 | 4.1 | 8570 |  |  | > 100000 | > 100000 | COc1ccc(-c2cnc(C(=O)N3CCCC3)o2)cc1S(N)(=O)=O
0.009 |  | 0.01 | 1.7 | 42.3 |  |  |  |  | NS(=O)(=O)c1ccc(-c2cnc(C(=O)N3CCCC3)o2)cc1
0.01 |  | 36.8 |  | 5.1 |  |  | 1000 |  | NS(=O)(=O)c1ccc(-c2cnc(C3CCC3)o2)s1
0.02 |  | 79.9 | 15.2 | 64.4 |  |  | 1000 |  | NS(=O)(=O)c1cc(-c2cnc(C(=O)N3CCCC3)o2)cs1
0.01 |  | 41.9 | 18.7 | 6.7 |  |  | 1000 |  | NS(=O)(=O)c1ccc(-c2cnc(C(=O)N3CCCC3)o2)s1

The next lines start with the compound.

SMILES | Ki (Carbonic anhydrase 2) [nM] | Ratio Ki (Homo sapiens [1]) | Ki (Carbonic anhydrase 1) [nM] | Ki (Carbonic anhydrase 9) [nM] | Ki (Carbonic anhydrase 12) [nM] | Ratio Ki (Homo sapiens [2]) | Ratio Ki (Homo sapiens [3]) | Ratio Ki (Homo sapiens [4]) | Ratio Ki (Homo sapiens [5])
NS(=O)(=O)c1ccc(-c2cnc(C3CC3)o2)cc1 | 0.01 | 100 | 4.8 | 3.2 | 6.2 | 100 | 100 |  | 
NS(=O)(=O)c1cc(-c2cnc(C3CCC3)o2)cs1 | 0.01 |  | 9 | 25.9 | 6.6 |  |  | 1000 | 
Cc1ccc(-c2cnc(C3CCC3)o2)cc1S(N)(=O)=O | 283 |  | 231 | 285 | 1390 |  |  | > 100000 | > 100000
COc1ccc(-c2cnc(C3CC3)o2)cc1S(N)(=O)=O | 8860 |  | > 10000 | 438 | 7960 |  |  | > 100000 | > 100000
Cc1ncc(-c2ccc(S(N)(=O)=O)cc2)o1 |  |  | 96.3 | 23.1 | 8.5 |  |  |  | 
NS(=O)(=O)c1ccc(-c2cnc(C3CCC3)o2)cc1 | 0.02 | 100 | 55.3 |  | 8.7 | 100 | 100 |  | 
Cc1ncc(-c2csc(S(N)(=O)=O)c2)o1 | 0.01 |  | 0.05 | 26.3 | 3.6 |  |  | 1000 | 
Cc1ccc(-c2cnc(C(=O)N3CCOCC3)o2)cc1S(N)(=O)=O | 0.28 |  | 58.6 | 3.7 | 557 |  |  | > 100000 | > 100000
NS(=O)(=O)c1cc(-c2cnc(C3CC3)o2)cs1 | 2.5 |  | 22 |  | 8.7 |  |  | 1000 | 
Cc1ccc(-c2cnc(C3CC3)o2)cc1S(N)(=O)=O | 63.9 |  | 289 |  | 381 |  |  | > 100000 | > 100000
COc1ccc(-c2cnc(C3CCC3)o2)cc1S(N)(=O)=O | 58.2 |  | 6110 |  | 62.8 |  |  | > 100000 | > 100000
COc1ccc(-c2cnc(C)o2)cc1S(N)(=O)=O | 4420 |  | > 10000 | 276 | 3540 |  |  | > 100000 | > 100000
Cc1ccc(-c2cnc(C(=O)N3CCCC3)o2)cc1S(N)(=O)=O | 0.01 |  | 8.5 | 42.5 | 2790 |  |  | > 100000 | > 100000
Cc1ncc(-c2ccc(C)c(S(N)(=O)=O)c2)o1 | 7.1 |  | 45.4 | 274 | 245 |  |  | > 100000 | > 100000
